Results as given in ChEMBL document CHEMBL3739352, “Anticonvulsant activity, crystal structures, and preliminary safety evaluation of N-trans-cinnamoyl derivatives of selected (un)modified aminoalkanols” (Eur J Med Chem, 2016).
The source made the active and inactive calls. No cut-off for these calls is given here.

How the values were obtained:
Rattus norvegicus [1] = assay: Neurotoxicity in Sprague-Dawley rat at 30 mg/kg, po after 2 hrs; type: toxicity, organism-based; settings: in vivo
Outline: (§1)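 Sprague-Dawley rats were given 30 mg/kg orally in 0.5% methylcellulose. Neurotoxicity was checked at 0.25, 0.5, 1.0, 2.0 and 4 h after dosing. Results are given as number of rats showing neurotoxicity/number tested.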

Rattus norvegicus [2] = assay: Neurotoxicity in Sprague-Dawley rat at 30 mg/kg, po after 1 hr; type: toxicity, organism-based; settings: in vivo; outline: as §1
Rattus norvegicus [3] = assay: Neurotoxicity in Sprague-Dawley rat at 30 mg/kg, po after 0.5 hrs; type: toxicity, organism-based; settings: in vivo; outline: as §1
Rattus norvegicus [4] = assay: Anticonvulsant activity in Sprague-Dawley rat assessed as protection against maximal electroshock-induced seizures at 30 mg/kg, po after 4 hrs; type: functional, organism-based
Outline: (§2)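 Sprague-Dawley rats were given 30 mg/kg p.o. in 0.5% methylcellulose. Maximal electroshock was applied at 0.25, 0.5, 1.0, 2.0 and 4 h after dosing. Results are reported as number of rats protected / number tested.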

Rattus norvegicus [5] = assay: Anticonvulsant activity in Sprague-Dawley rat assessed as protection against maximal electroshock-induced seizures at 30 mg/kg, po after 2 hrs; type: functional, organism-based; outline: as §2
Rattus norvegicus [6] = assay: Anticonvulsant activity in Sprague-Dawley rat assessed as protection against maximal electroshock-induced seizures at 30 mg/kg, po after 0.5 hrs; type: functional, organism-based; outline: as §2
Mus musculus [7] = assay: Anticonvulsant activity in albino Carworth Farms No.1 mouse assessed as protection against 6-Hz electroshock-induced seizures at 100 mg/kg, ip after 2 hrs; type: functional, organism-based
Outline: (§3)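 Carworth Farms No.1 albino mice were dosed i.p. at 100 mg/kg (0.5% methylcellulose solution or suspension). 6-Hz seizures were induced at 32 mA at 0.25, 0.5, 1.0, 2.0 and 4 h after injection. Results are given as animals protected / animals tested.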

Mus musculus [8] = assay: Anticonvulsant activity in albino Carworth Farms No.1 mouse assessed as protection against 6-Hz electroshock-induced seizures at 100 mg/kg, ip after 1 hr; type: functional, organism-based; outline: as §3
Mus musculus [9] = assay: Neurotoxicity in albino Carworth Farms No.1 mouse at 100 mg/kg, ip after 0.5 hrs by rotarod test; type: toxicity, organism-based; settings: in vivo
Outline: (§4)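 Mice (albino Carworth Farms No.1) were dosed i.p. at 30, 100 or 300 mg/kg in 0.5% methylcellulose. They were tested 0.5 and 4 h later on a 1-inch knurled rod rotating at 6 rpm. Neurotoxicity was scored if a mouse could not stay on the rod for at least 1 min in each of three trials. Results are given as animals toxic/animals tested, with deaths noted.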

Mus musculus [10] = assay: Anticonvulsant activity in albino Carworth Farms No.1 mouse assessed as protection against subcutaneous dosed pentetrazol-induced seizures at 300 mg/kg, ip after 4 hrs; type: functional, organism-based
Outline: (§5)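 Mouse i.p. screen in Carworth Farms No.1 albino mice at 30, 100 or 300 mg/kg in 0.5% methylcellulose. Testing was at 0.5 and 4 h after injection, by maximal electroshock or by subcutaneous pentetrazol challenge. Scoring was number protected / number used.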

Mus musculus [11] = assay: Neurotoxicity in albino Carworth Farms No.1 mouse at 30 mg/kg, ip after 0.5 hrs by rotarod test; type: toxicity, organism-based; settings: in vivo; outline: as §4
Mus musculus [12] = assay: Anticonvulsant activity in albino Carworth Farms No.1 mouse assessed as protection against subcutaneous dosed pentetrazol-induced seizures at 300 mg/kg, ip after 0.5 hrs; type: functional, organism-based; outline: as §5
Mus musculus [13] = assay: Anticonvulsant activity in albino Carworth Farms No.1 mouse assessed as protection against subcutaneous dosed pentetrazol-induced seizures at 30 mg/kg, ip after 0.5 hrs; type: functional, organism-based; outline: as §5
Mus musculus [14] = assay: Anticonvulsant activity in albino Carworth Farms No.1 mouse assessed as protection against maximal electroshock-induced seizures at 100 mg/kg, ip after 0.5 hrs; type: functional, organism-based; outline: as §5
Mus musculus [15] = assay: Anticonvulsant activity in albino Carworth Farms No.1 mouse assessed as protection against maximal electroshock-induced seizures at 30 mg/kg, ip after 4 hrs; type: functional, organism-based; outline: as §5
Salmonella typhimurium [16] = assay: Mutagenicity in Salmonella typhimurium TA98 assessed as number of revertants at 1000 ug/plate by Ames test (reference value: 23 +/- 3); type: toxicity, organism-based; settings: salmonella enterica subsp. enterica serovar typhimurium
[17] = Hepatotoxicity against human HepG2 cells assessed as cell viability at 10 uM after 24 hrs by MTT assay relative to control; type: toxicity, cell-based; settings: read-out: Activity
Outline: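 HepG2 cells (EMEM, 10% FBS, 37 °C, 5% CO₂) were seeded at 1 × 10⁴ per well and cultured overnight. They were then exposed to increasing compound concentrations for 24 h. MTT reagent was added for 3 h and formazan crystals dissolved before reading. Data are mean ± SD of at least three independent experiments, relative to untreated control.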

Salmonella typhimurium [18] = assay: Mutagenicity in Salmonella typhimurium TA1535 assessed as assessed as mutagenic index at 500 ug/plate by Ames test; type: toxicity, organism-based; settings: salmonella enterica subsp. enterica serovar typhimurium
Salmonella typhimurium [19] = assay: Mutagenicity in Salmonella typhimurium TA98 assessed as mutagenic index at 20 ug/plate by Ames test; type: toxicity, organism-based; settings: salmonella enterica subsp. enterica serovar typhimurium
Salmonella typhimurium [20] = assay: Mutagenicity in Salmonella typhimurium TA98 assessed as mutagenic index at 100 ug/plate by Ames test; type: toxicity, organism-based; settings: salmonella enterica subsp. enterica serovar typhimurium
Salmonella typhimurium [21] = assay: Mutagenicity in Salmonella typhimurium TA98 assessed as mutagenic index at 1000 ug/plate by Ames test; type: toxicity, organism-based; settings: salmonella enterica subsp. enterica serovar typhimurium
HepG2 = assay: Cytotoxicity against human HepG2 cells assessed as change in cell morphology after 48 hrs by inverted microscopic analysis; type: cell-based; settings: hepg2, 48 h
Outline: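 HepG2 cells in EMEM with 10% FBS and antibiotics were seeded at 5 × 10⁴ cells/cm². After 24 h the medium was replaced with fresh medium with or without compound. After 48 h, cells were imaged under interference modulation contrast at 37 °C, 5% CO₂.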

Mus musculus [22] = assay: Neurotoxicity in albino Carworth Farms No.1 mouse at 30 mg/kg, ip after 4 hrs by rotarod test; type: toxicity, organism-based; settings: in vivo; outline: as §4
Mus musculus [23] = assay: Neurotoxicity in albino Carworth Farms No.1 mouse at 100 mg/kg, ip after 4 hrs by rotarod test; type: toxicity, organism-based; settings: in vivo; outline: as §4
[24] = Lipophilicity of the compound using 85% methanol in water at 1 mg/ml by RT-TLC analysis; type: physicochemical; settings: buffer
Outline: (§6)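 Reversed-phase TLC with a methanol–water mobile phase at the stated methanol content (v/v). Compounds were spotted from 1 mg/mL methanol solutions after 1 h chamber saturation and located under UV light. Rf was measured and RM = log(1/Rf − 1) calculated.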

[25] = Lipophilicity of the compound using 75% methanol in water at 1 mg/ml by RT-TLC analysis; type: physicochemical; settings: buffer; outline: as §6
Salmonella typhimurium [26] = assay: Mutagenicity in Salmonella typhimurium TA98 assessed as number of revertants at 100 ug/plate by Ames test (reference value: 23 +/- 3); type: toxicity, organism-based; settings: salmonella enterica subsp. enterica serovar typhimurium
Salmonella typhimurium [27] = assay: Mutagenicity in Salmonella typhimurium TA98 assessed as number of revertants at 20 ug/plate by Ames test (reference value: 23 +/- 3); type: toxicity, organism-based; settings: salmonella enterica subsp. enterica serovar typhimurium
Salmonella typhimurium [28] = assay: Mutagenicity in Salmonella typhimurium TA98 assessed as number of revertants at 4 ug/plate by Ames test (reference value: 23 +/- 3); type: toxicity, organism-based; settings: salmonella enterica subsp. enterica serovar typhimurium
Salmonella typhimurium [29] = assay: Mutagenicity in Salmonella typhimurium TA1535 assessed as number of revertants at 1000 ug/plate by Ames test (reference value: 10 +/- 3); type: toxicity, organism-based; settings: salmonella enterica subsp. enterica serovar typhimurium
[30] = Neurotoxicity in ip dosed albino Carworth Farms No.1 mouse after 0.25 hrs by rotarod test; type: toxicity, organism-based; settings: in vivo
in vitro [31] = settings: human, HepG2 cells
in vitro [32] = settings: human, HepG2 cells; remark: listed apart in the source
in vitro [33] = settings: human, HepG2 cells; remark: listed apart in the source

Rm [24]: -0.16
Rm [25]: -0.1
Compound: CC(C)C(CO)NC(=O)/C=C/c1ccccc1 (racemic)
Activity (Rattus norvegicus [1]): Non-toxic
Activity (Rattus norvegicus [2]): Non-toxic
Activity (Rattus norvegicus [3]): Non-toxic
Activity (Rattus norvegicus [4]): inactive
Activity (Rattus norvegicus [5]): inactive
Activity (Rattus norvegicus [6]): inactive
Activity (Mus musculus [7]): inactive
Activity (Mus musculus [8]): inactive
Activity (Mus musculus [9]): Non-toxic
Activity (Mus musculus [10]): inactive
Activity (Mus musculus [11]): Non-toxic
Activity (Mus musculus [12]): inactive
Activity (Mus musculus [13]): inactive
Activity (Mus musculus [14]): inactive
Activity (Mus musculus [15]): inactive
Activity (Salmonella typhimurium [16]): 15
viability at 24 h, 10 µM [17]: 95.2%
Activity_index (Salmonella typhimurium [18]): 0.7
Activity_index (Salmonella typhimurium [19]): 0.8
Activity_index (Salmonella typhimurium [20]): 0.8
Activity_index (Salmonella typhimurium [21]): 0.7
Activity (HepG2): Non-toxic
Activity (Mus musculus [22]): Non-toxic
Activity (Mus musculus [23]): Non-toxic
Activity (Salmonella typhimurium [26]): 19
Activity (Salmonella typhimurium [27]): 19
Activity (Salmonella typhimurium [28]): 20
Activity (Salmonella typhimurium [29]): 7
TD50 at 0.25 h [30]: 190 mg/kg
viability at 24 h, 25 µM (in vitro [31]): 98%
viability at 24 h, 50 µM (in vitro [32]): 93%
viability at 24 h, 100 µM (in vitro [33]): 90%
